Test results: ChEMBL document CHEMBL2417391, “Additional cytotoxic pyridoacridine alkaloids from the ascidian Cystodytes violatinctus and biogenetic considerations” (J Nat Prod, 2013)
pIC50: −log10 of the molar value.

What was measured:
Type in all cases: functional, cell-based
HCT-116 = test: Cytotoxicity against human HCT116 cells after 48 hrs by MTT assay; conditions: HCT-116, 48 h
How it was run: (§1)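 Colon lines HCT116 and SW480 kept in DMEM with 10% FBS, 2 mM L-glutamine, penicillin/streptomycin. 20 × 10^3 cells/well seeded, overnight adhesion, then 48 h treatment at 10−10 to 10−4 M, serially diluted in medium from 10−2 M DMSO stock; triplicates. Viability by MTT (3 h), formazan in 2-propanol/HCl read at 540 nm; IC50 by sigmoidal curve fitting.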

A-375 = test: Cytotoxicity against human A375 cells after 48 hrs by MTT assay; conditions: A-375, 48 h
How it was run: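 A375 melanoma cells grown in RPMI complete medium with 10% FBS, 2 mM L-glutamine, penicillin/streptomycin. Seeded 20 × 10^3 cells/well, adhered overnight, then exposed 48 h to serial dilutions from 10−10 to 10−4 M (from 10−2 M DMSO stock) in triplicate. MTT 1 mg/mL added for 3 h, formazan dissolved in 2-propanol/HCl, absorbance 540 nm; IC50 from sigmoidal dose–response fit.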

SW480 = test: Cytotoxicity against human SW480 cells after 48 hrs by MTT assay; conditions: SW480, 48 h; how it was run: as §1

SMILES | pIC50 (HCT-116) | pIC50 (A-375) | pIC50 (SW480)
C/C=C(\C)C(=O)NCCc1c2c(c3nccc4c3c1Nc1ccccc1-4)NC(=O)CS2 | < 5.00 | < 5.00 | < 5.00
O=C1c2cccnc2-c2nccc3c2c1nc1ccccc13 [ASCIDIDEMIN] | 6.60 | 6.42 | 7.00
C/C=C(\C)C(=O)Nc1cc2cc(O)c3nccc4c5ccccc5n1c2c34 | 4.72 | < 5.00 | < 5.00
CC(C)=CC(=O)Nc1cc2cc(O)c3nccc4c5ccccc5n1c2c34 | 5.36 | 5.22 | 5.07
CC(C)=CC(=O)NCCc1c2c(c3nccc4c3c1Nc1ccccc1-4)NC(=O)CS2 | 4.72 | < 5.00 | 5.00
C/C=C(\C)C(=O)NCCc1c2c3c(ccnc3c3ncsc13)-c1ccccc1N2 | < 5.00 | < 5.00 | 5.48
CC(C)=CC(=O)NCCc1c2c3c(ccnc3c3ncsc13)-c1ccccc1N2 | 4.84 | 4.93 | 5.10
